Reference: ChEMBL document CHEMBL1126658, “Thyroid hormone uptake by hepatocytes: structure-activity relationships of phenylanthranilic acids with inhibitory activity” (J Med Chem, 1993)

These compounds were tested on H4 (assay: Compound is evaluated for the inhibition of [125I]T3 uptake by H4 rat hepatoma cells at 0.1 mM).
Type: functional
Summary of the method: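 H4 rat hepatoma cells grown in DMEM/10% FCS at 37 °C, plated to confluence (2 × 10^6 cells/well), then held overnight in serum-free DMEM. Fresh medium with 10^-11 M [125I]T3 plus test substance (final 0.1 mM from DMSO/ethanol stock; solvent-matched controls), 2 min at 37 °C. Five PBS pH 7.4 washes, 0.1 M NaOH lysis, cell-associated radioactivity counted. Nondisplaceable uptake taken with 10^-5 M unlabeled T3. Percent inhibition vs control, ≥5 replicates.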

SMILES | inhibition at 100 µM [%]
O=C(O)c1ccccc1Nc1cccc(Cl)c1Cl [CLOFENAMIC ACID] | 56.6
N#Cc1cccc(Nc2ccccc2C(=O)O)c1 | 11.6
O=C(O)c1ccccc1Nc1cccc(C(F)(F)F)c1 [FLUFENAMIC ACID] | 64.4
O=C(O)c1ccccc1Nc1cc(Cl)cc(Cl)c1 | 60.6
O=C(O)c1ccccc1Nc1ccc(Cl)c(C(F)(F)F)c1 | 51
Cc1cccc(Nc2ccccc2C(=O)O)c1 | 30
O=C(O)c1ccccc1Nc1c(Cl)cccc1Cl | 54.6
O=C(O)c1ccccc1Nc1cccc(I)c1 | 40
Cc1ccc(Cl)c(Nc2ccccc2C(=O)O)c1Cl [MECLOFENAMIC ACID] | 74.2
O=C(O)c1ccccc1Nc1cccc(Br)c1 | 48.1
O=C(O)c1ccccc1Nc1cccc(OC(F)(F)C(F)F)c1 | 57
O=C(O)c1ccccc1Nc1cccc(O)c1 | 6.6
O=C(O)c1ccccc1Nc1cc(Cl)ccc1Cl | 43.2
O=C(O)Cc1ccccc1Nc1c(Cl)cccc1Cl [DICLOFENAC] | 38
Cc1cccc(C)c1Nc1ccccc1C(=O)O | 48
Cc1cccc(Nc2ccccc2C(=O)O)c1C [MEFENAMIC ACID] | 60.9
COc1ccc(Nc2ccccc2C(=O)O)cc1C(F)(F)F | 54
O=C(O)c1ccccc1Nc1ccccc1 [FENAMIC ACID] | 28
O=C(O)c1ccccc1Nc1ccccc1Cl | 44.6
O=C(O)c1ccccc1Nc1cc(Br)cc(Br)c1 | 39.1
O=C(O)c1ccccc1Nc1ccc(Cl)c(Cl)c1 | 55.6
O=C(O)c1ccccc1Nc1cc(C(F)(F)F)cc(C(F)(F)F)c1 | 39.5
O=C(O)c1ccccc1Nc1cccc(Cl)c1 | 51.4
Cc1cccc(Nc2ccccc2)c1C | 35.4
